Measurements as given in ChEMBL document CHEMBL1811780, “Could LogP be a principal determinant of biological activity in 18-crown-6 ethers? Synthesis of biologically active adamantane-substituted diaza-crowns” (Eur J Med Chem, 2011).
pIC50: −log10 of the molar value. Active and inactive are the calls of the source. The calls are words filed in the database; no cut-off is given here.

Legend:
Bacillus subtilis = test: Antibacterial activity against Bacillus subtilis after 70 mins; assay type: functional, organism-based
Escherichia coli [1] = test: Antibacterial activity against Escherichia coli assessed as growth inhibition at 10^-4 M after 105 mins; assay type: functional; conditions: 1.75 h, read-out: GI
Summary of the method: (§1)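 E. coli grown in LB at 37 °C with shaking to OD600 ≈0.1. Culture split into untreated control and four treated aliquots at 10^-4, 10^-5, 10^-6 and 10^-7 M. Grown 105 min (about three mass doublings) at 37 °C. Dilutions in phosphate buffer plated on LB, incubated overnight at 37 °C, CFU counted. % growth inhibition and GI50 derived as for tumour cells. Quadruplicate, at least two experiments.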

NCI-H460 = test: Antiproliferative activity against human H460 cells after 72 hrs by MTT assay; assay type: functional; conditions: NCI-H460, 72 h
Summary of the method: (§2)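 Adherent monolayers grown in DMEM with 10% FBS, 2 mM L-glutamine, penicillin and streptomycin at 37 °C, 5% CO2. Cells seeded on day 0, then given five 10-fold dilutions (10^-8 to 10^-4 mol/L), DMSO at most 0.25%, for 72 h. MTT read at 570 nm. GI50 from linear regression of percentage growth around 50%. Quadruplicate points; mean of three experiments.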

MCF7 = test: Antiproliferative activity against human MCF7 cells after 72 hrs by MTT assay; assay type: functional; conditions: MCF7, 72 h; summary of the method: as §2
SW-620 [2] = test: Antiproliferative activity against human SW620 cells after 72 hrs by MTT assay; assay type: functional; conditions: SW-620, 72 h; summary of the method: as §2
HCT-116 = test: Antiproliferative activity against human HCT116 cells after 72 hrs by MTT assay; assay type: functional; conditions: HCT-116, 72 h; summary of the method: as §2
MOLT-4 = test: Antiproliferative activity against human MOLT4 cells after 72 hrs by MTT assay; assay type: functional; conditions: MOLT-4, 72 h
Summary of the method: as §2, with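 “MOLT-4” for “Adherent monolayers”, “suspension in RPMI” for “DMEM”, “Treated with” for “Cells seeded on day 0, then given”, “by” for “from”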

HeLa = test: Antiproliferative activity against human HeLa cells after 72 hrs by MTT assay; assay type: functional; summary of the method: as §2
MIA PaCa-2 = test: Antiproliferative activity against human MIAPaCa2 cells after 72 hrs by MTT assay; assay type: functional; conditions: MIA PaCa-2, 72 h; summary of the method: as §2
SW-620 [3] = test: Induction of apoptosis in human SW620 cells assessed as viable cells at 5 uM after 48 hrs using annexin-V/conjugated 7-AAD double staining by flow cytometry (reference value: 95.95%); assay type: functional; conditions: SW-620, 48 h, read-out: Activity
SW-620 [4] = test: Induction of apoptosis in human SW620 cells assessed as early apoptotic cells at 10 uM after 48 hrs using annexin-V/conjugated 7-AAD double staining by flow cytometry (reference value: 2.58%); assay type: functional
SW-620 [5] = test: Induction of apoptosis in human SW620 cells assessed as necrotic cells at 10 uM after 48 hrs using annexin-V/conjugated 7-AAD double staining by flow cytometry (reference value: 0.14%); assay type: functional
SW-620 [6] = test: Cell cycle arrest in human SW620 cells assessed as S phase reduction at 5 uM after 24 to 48 hrs using propidium iodide staining by flow cytometry; assay type: functional, cell-based
Summary of the method: (§3)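 2×10^5 SW 620 cells per well were treated 24 h after seeding, for 24 or 48 h. Attached and floating cells were pooled, fixed in 70% ethanol, then stained with 1 µg/ml PI plus RNase A. 20000 events were acquired by flow cytometry. Phase percentages came from DNA histograms; subG1 is given as a percentage of all counts.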

SW-620 [7] = test: Cell cycle arrest in human SW620 cells assessed as G1 phase delay at 10 uM after 24 to 48 hrs using propidium iodide staining by flow cytometry; assay type: functional, cell-based; summary of the method: as §3
SW-620 [8] = test: Cell cycle arrest in human SW620 cells assessed as S phase reduction at 10 uM after 24 to 48 hrs using propidium iodide staining by flow cytometry; assay type: functional, cell-based; summary of the method: as §3
SW-620 [9] = test: Induction of apoptosis in human SW620 cells assessed as late apoptotic cells at 10 uM after 48 hrs using annexin-V/conjugated 7-AAD double staining by flow cytometry (reference value: 1.33%); assay type: functional
SW-620 [10] = test: Cell cycle arrest in human SW620 cells assessed as accumulation in subG1 phase at 10 uM after 24 to 48 hrs using propidium iodide staining by flow cytometry; assay type: functional, cell-based; summary of the method: as §3
SW-620 [11] = test: Induction of apoptosis in human SW620 cells assessed as late apoptotic cells at 5 uM after 48 hrs using annexin-V/conjugated 7-AAD double staining by flow cytometry (reference value: 1.33%); assay type: functional
SW-620 [12] = test: Induction of apoptosis in human SW620 cells assessed as viable cells at 10 uM after 48 hrs using annexin-V/conjugated 7-AAD double staining by flow cytometry (reference value: 95.95%); assay type: functional; conditions: SW-620, 48 h, read-out: Activity
SW-620 [13] = test: Cell cycle arrest in human SW620 cells assessed as G1 phase delay at 5 uM after 24 to 48 hrs using propidium iodide staining by flow cytometry; assay type: functional, cell-based; summary of the method: as §3
SW-620 [14] = test: Induction of apoptosis in human SW620 cells assessed as early apoptotic cells at 5 uM after 48 hrs using annexin-V/conjugated 7-AAD double staining by flow cytometry (reference value: 2.58%); assay type: functional
SW-620 [15] = test: Induction of apoptosis in human SW620 cells assessed as necrotic cells at 5 uM after 48 hrs using annexin-V/conjugated 7-AAD double staining by flow cytometry (reference value: 0.14%); assay type: functional
Escherichia coli [16] = test: Antibacterial activity against Escherichia coli after 105 mins; assay type: functional; conditions: 1.75 h; summary of the method: as §1

SMILES | pIC50 (Bacillus subtilis) | inhibition of growth at 100 µM (Escherichia coli [1]) | GI50 (NCI-H460) | GI50 (MCF7) | GI50 (SW-620 [2]) | also measured
CC(C)(C)C1CCC2OCCOCCOC3CC(C(C)(C)C)CCC3OCCOCCOC2C1 (stereo unspecified) | 5.88 | < 15% |  |  |  | 
CC(C)(C)c1ccc2c(c1)OCCOCCOc1cc(C(C)(C)C)ccc1OCCOCCO2 | 5.70 | < 15% |  |  |  | 
O=C(N1CCOCCOCCN(C(=O)C23CC4CC(CC(C4)C2)C3)CCOCCOCC1)C12CC3CC(CC(C3)C1)C2 | 4.12 | < 15% | 12 µM | 9 µM | 21 µM | 
O=C(CCC12CC3CC(CC(C3)C1)C2)N1CCOCCOCCN(C(=O)CCC23CC4CC(CC(C4)C2)C3)CCOCCOCC1 | 3.89 | < 15% | 11 µM | 2 µM | 19 µM | GI50 (HCT-116): 6 µM; GI50 (MOLT-4): 3 µM
c1ccc(CN2CCOCCOCCN(Cc3ccccc3)CCOCCOCC2)cc1 | 3.42 | < 15% |  |  |  | 
C1CCC2OCCOCCOC3CCCCC3OCCOCCOC2C1 (stereo unspecified) [ICOSAHYDRODIBENZO[B,K][1,4,7,10,13,16]HEXAOXACYCLOOCTADECINE] | 3.78 | < 15% |  |  |  | 
C1COCCN(CC23CC4CC(CC(C4)C2)C3)CCOCCOCCN(CC23CC4CC(CC(C4)C2)C3)CCO1 | 4.60 | < 15% | 18 µM | 21 µM | 19 µM | 
C1COCCOCC23CC4CC(C2)CC(COCCOCCO1)(C4)O3 | 2.80 |  | > 100 µM | > 100 µM | > 100 µM | GI50 (HeLa): > 100 µM; GI50 (MIA PaCa-2): > 100 µM
C1COCCN(CCC23CC4CC(CC(C4)C2)C3)CCOCCOCCN(CCC23CC4CC(CC(C4)C2)C3)CCO1 | 3.60 | < 15% | 4 µM | 4 µM | 2.6 µM | viability at 5 µM (SW-620 [3]): 90%; Activity (SW-620 [4]): 13.72%; Activity (SW-620 [5]): 0.87%; GI50 (HeLa): 2.3 µM; Activity (SW-620 [6]): Active; Activity (SW-620 [7]): Active; Activity (SW-620 [8]): Active; Activity (SW-620 [9]): 9.46%; Activity (SW-620 [10]): Active; GI50 (MIA PaCa-2): 1.7 µM; Activity (SW-620 [11]): 2.34%; viability at 10 µM (SW-620 [12]): 76%; Activity (SW-620 [13]): Active; Activity (SW-620 [14]): 7.46%; Activity (SW-620 [15]): 0.17%
COC(=O)[C@@H](NC(=O)CN1CCOCCOCCN(CC(=O)N[C@@H](C(=O)OC)c2ccccc2)CCOCCOCC1)c1ccccc1 | 3.42 | < 15% |  |  |  | 
C(CN1CCOCCOCCN(CCCC23CC4CC(CC(C4)C2)C3)CCOCCOCC1)CC12CC3CC(CC(C3)C1)C2 | 4.77 | 26% | 1 µM | 2 µM | 1 µM | GI50 (Escherichia coli [16]): 1000 µM; Activity (SW-620 [6]): Active; Activity (SW-620 [7]): Active; Activity (SW-620 [8]): Active; Activity (SW-620 [10]): Active; Activity (SW-620 [13]): Active; GI50 (HCT-116): 0.4 µM; GI50 (MOLT-4): 1 µM
